Active and inactive are the calls of the source. The calls are words filed in the database; no cut-off is given here.
Tests used:
Staphylococcus aureus [1] = experiment: Antibacterial activity against clinical isolate of Staphylococcus aureus assessed as growth inhibition at 10 mg/ml after 16 to 20 hrs; type: functional, organism-based
Outline: (§1)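 Disc diffusion: sterile filter discs loaded with 10 µl of a 10 mg/ml compound solution were placed on evenly inoculated LB or minimal medium agar plates and incubated 16–20 h at 37 °C. Growth inhibition around each disc was scored qualitatively (weak, partial, or strong). Controls were 10 µl of 1 mg/ml ampicillin and DMSO.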

Staphylococcus aureus [2] = experiment: Antibacterial activity against methicillin-resistant Staphylococcus aureus Mu50 assessed as growth inhibition at 10 mg/ml after 16 to 20 hrs; type: functional, organism-based
Outline: (§2)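 Disc diffusion assay. Sterile filter discs soaked with 10 µl of a 10 mg/ml compound solution were placed on evenly inoculated LB or minimal medium agar, then incubated 16–20 h at 37 °C. Growth inhibition was scored by eye on a graded scale from strong inhibition through weak or partial inhibition to none. DMSO served as the negative control.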

Staphylococcus aureus [3] = experiment: Antibacterial activity against methicillin-resistant Staphylococcus aureus USA300 assessed as growth inhibition at 10 mg/ml after 16 to 20 hrs; type: functional, organism-based; outline: as §2
Escherichia coli [4] = experiment: Antibacterial activity against clinical isolate of Escherichia coli assessed as growth inhibition at 10 mg/ml after 16 to 20 hrs; type: functional, organism-based; outline: as §1
Escherichia coli [5] = experiment: Antibacterial activity against Escherichia coli 1655 assessed as growth inhibition at 10 mg/ml after 16 to 20 hrs; type: functional, organism-based; outline: as §1
Staphylococcus aureus [6] = experiment: Antibacterial activity against methicillin-resistant Staphylococcus aureus Mu50 assessed as growth inhibition at 10 mg/ml after 16 to 20 hrs in presence of 0.2 mM L-histidine; type: functional, organism-based
Outline: (§3)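 Histidine complementation disc assay. Discs soaked with 10 µl of a 10 mg/ml compound solution were placed on evenly inoculated minimal medium agar supplemented with 0.2 mM L-histidine, then incubated 16–20 h at 37 °C. Inhibition zones were scored by eye on a graded scale (strong, weak, partial, none).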

Staphylococcus aureus [7] = experiment: Antibacterial activity against methicillin-resistant Staphylococcus aureus USA300 assessed as growth inhibition at 10 mg/ml after 16 to 20 hrs in presence of 0.2 mM L-histidine; type: functional, organism-based; outline: as §3
Escherichia coli [8] = experiment: Antibacterial activity against Escherichia coli 1655 assessed as growth inhibition at 10 mg/ml after 16 to 20 hrs in presence of 0.2 mM L-histidine; type: functional, organism-based
Outline: (§4)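 Histidine complementation: minimal medium agar plates were supplemented with 0.2mM L-histidine and evenly inoculated. Filter discs soaked with 10 µl of 10 mg/ml compound were applied, and plates were incubated 16–20 h at 37 °C. Inhibition was scored qualitatively. Ampicillin (10 µl, 1 mg/ml) and DMSO served as controls.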

Pseudomonas aeruginosa [9] = experiment: Antibacterial activity against Pseudomonas aeruginosa PAO1 assessed as growth inhibition at 10 mg/ml after 16 to 20 hrs in presence of 0.2 mM L-histidine; type: functional, organism-based; outline: as §4
Pseudomonas aeruginosa [10] = experiment: Antibacterial activity against Pseudomonas aeruginosa PAO1 assessed as growth inhibition at 10 mg/ml after 16 to 20 hrs; type: functional, organism-based; outline: as §1
[11] = Cytotoxicity against human CL1 cells expressing hTERT assessed as cell viability at 100 ug/ml after 24 hrs by trypan blue exclusion assay; type: cell-based
Staphylococcus aureus [12] = experiment: Antibacterial activity against clinical isolate of Staphylococcus aureus assessed as growth inhibition at 1 mg/ml after 16 to 20 hrs; type: functional, organism-based
Staphylococcus aureus [13] = experiment: Antibacterial activity against methicillin-resistant Staphylococcus aureus Mu50 assessed as growth inhibition at 1 mg/ml after 16 to 20 hrs; type: functional, organism-based
Outline: (§5)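 Disc diffusion assay. Filter discs carrying 10 µl of a 1 mg/ml solution were placed on evenly inoculated LB or minimal medium agar plates, then incubated 16–20 h at 37 °C. Growth inhibition was scored by eye on a graded scale (strong, weak, partial, none).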

Staphylococcus aureus [14] = experiment: Antibacterial activity against methicillin-resistant Staphylococcus aureus USA300 assessed as growth inhibition at 1 mg/ml after 16 to 20 hrs; type: functional, organism-based; outline: as §5
Escherichia coli [15] = experiment: Antibacterial activity against clinical isolate of Escherichia coli assessed as growth inhibition at 1 mg/ml after 16 to 20 hrs; type: functional, organism-based
Escherichia coli [16] = experiment: Antibacterial activity against Escherichia coli 1655 assessed as growth inhibition at 1 mg/ml after 16 to 20 hrs; type: functional, organism-based
Staphylococcus aureus [17] = experiment: Antibacterial activity against methicillin-resistant Staphylococcus aureus Mu50 assessed as growth inhibition at 1 mg/ml after 16 to 20 hrs in presence of 0.2 mM L-histidine; type: functional, organism-based
Outline: (§6)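 Discs carrying 10 µl of a 1 mg/ml solution were placed on evenly inoculated minimal medium agar containing 0.2 mM L-histidine, then incubated 16–20 h at 37 °C. Inhibition zones were scored by eye as strong, weak, partial or none.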

Staphylococcus aureus [18] = experiment: Antibacterial activity against methicillin-resistant Staphylococcus aureus USA300 assessed as growth inhibition at 1 mg/ml after 16 to 20 hrs in presence of 0.2 mM L-histidine; type: functional, organism-based; outline: as §6
Escherichia coli [19] = experiment: Antibacterial activity against Escherichia coli 1655 assessed as growth inhibition at 1 mg/ml after 16 to 20 hrs in presence of 0.2 mM L-histidine; type: functional, organism-based
Pseudomonas aeruginosa [20] = experiment: Antibacterial activity against Pseudomonas aeruginosa PAO1 assessed as growth inhibition at 1 mg/ml after 16 to 20 hrs in presence of 0.2 mM L-histidine; type: functional, organism-based
[21] = Cytotoxicity against human CL1 cells expressing hTERT assessed as cell viability at 100 ug/ml after 24 hrs by MTT assay; type: cell-based

| SMILES | Activity (Staphylococcus aureus [1]) | Activity (Staphylococcus aureus [2]) | Activity (Staphylococcus aureus [3]) | Activity (Escherichia coli [4]) | Activity (Escherichia coli [5]) | Activity (Staphylococcus aureus [6]) | Activity (Staphylococcus aureus [7]) | Activity (Escherichia coli [8]) | Activity (Pseudomonas aeruginosa [9]) | Activity (Pseudomonas aeruginosa [10]) | other results |
| --- | --- | --- | --- | --- | --- | --- | --- | --- | --- | --- | --- |
| CC(=O)C1C(O)C(=O)N(c2ccc(C(=O)O)cc2)[C@H]1c1ccccc1 (stereo partly specified) | Active | Active | Active | Active | Active | inactive | inactive | inactive | inactive | Active | – |
| CSCC[C@@H](NCC[C@H](O)c1ccccc1)C(=O)O | inactive | inactive | inactive | inactive | inactive | – | – | – | – | Active | – |
| CCc1cc(=O)oc2c3c(c(C)c(OCC(=O)O)c12)OC(C)(C)C=C3 | inactive | Active | – | inactive | Active | inactive | inactive | Active | Active | Active | – |
| O=C1Nc2ccc(Cl)cc2C(c2cccc(O)c2)=N[C@H]1O | – | Active | Active | – | Active | – | – | – | – | Active | – |
| Cc1oc(C(=O)O)cc1COc1ccc2c3c(c(=O)oc2c1C)CCC3 | Active | Active | inactive | inactive | inactive | – | – | – | – | inactive | – |
| Cc1ncc(CO)c(CNc2ccc(Oc3ccccc3)cc2)c1O | Active | Active | Active | – | Active | – | – | – | – | Active | Activity [11]: Toxic |
| CCN(CCc1ccccc1)C(=O)CSc1ncccc1C(=O)O | – | – | – | – | Active | inactive | inactive | Active | Active | – | – |
| O=C(O)C[C@H](NCc1ccco1)C(=O)Cc1ccc(Cl)cc1 | inactive | inactive | inactive | inactive | inactive | – | – | – | – | – | – |
| CC(=O)C1=C(O)C(=O)N(CCC(=O)O)[C@@H]1c1ccc(C(C)C)cc1 | inactive | Active | inactive | Active | Active | Active | Active | Active | Active | Active | – |
| O=C(O)c1cccc(NC(=O)[C@H]2CCCC[C@@H]2C(=O)O)c1 | inactive | inactive | inactive | inactive | – | – | – | – | – | Active | – |
| O=C(O)CCCNC[C@@H](O)Cn1c2ccccc2c2ccccc21 | Active | Active | Active | – | – | Active | inactive | inactive | inactive | inactive | Activity [11]: Non-toxic |
| O=C(O)C[C@H](c1ccncc1)c1c[nH]c2ccccc12 | Active | Active | inactive | Active | – | Active | Active | Active | Active | Active | – |
| O=C(O)c1ccc([C@H](O)[C@@H](O)c2ccccc2)cc1 | Active | Active | Active | – | Active | – | – | – | – | inactive | Activity [11]: Toxic |
| CCCCc1cc(=O)oc2c(C)c(O[C@H](C)C(=O)O)ccc12 | Active | Active | inactive | – | – | Active | Active | Active | Active | Active | – |
| CC1(C)S[C@@H]2[C@H](NC(=O)[C@H](N)c3ccccc3)C(=O)N2[C@H]1C(=O)O [AMPICILLIN] | – | – | – | – | – | – | – | – | – | – | Activity [11]: Non-toxic; Activity (Staphylococcus aureus [12]): Active; Activity (Staphylococcus aureus [13]): Active; Activity (Staphylococcus aureus [14]): Active; Activity (Escherichia coli [15]): Active; Activity (Escherichia coli [16]): Active; Activity (Staphylococcus aureus [17]): Active; Activity (Staphylococcus aureus [18]): Active; Activity (Escherichia coli [19]): inactive; Activity (Pseudomonas aeruginosa [20]): inactive |
| C[C@@H](NC[C@@H](O)Cn1c2ccccc2c2ccccc21)C(=O)O | inactive | inactive | inactive | inactive | inactive | – | – | – | – | inactive | – |
| CN(C)c1ccc(/C=N/Nc2ccc(S(=O)(=O)O)cc2)cc1 | inactive | inactive | inactive | inactive | – | – | – | – | – | – | – |
| Cc1c(OCC(=O)O)ccc2c(-c3ccccc3)cc(=O)oc12 | Active | Active | Active | Active | Active | – | – | – | – | Active | Activity [21]: Non-toxic; Activity [11]: Non-toxic |

From ChEMBL document CHEMBL1250428, “Identification of novel bacterial histidine biosynthesis inhibitors using docking, ensemble rescoring, and whole-cell assays” (Bioorg Med Chem, 2010)
